Experimental data published in ChEMBL document CHEMBL1135463 (J Med Chem, 2002).
In brackets after ≈: the same amount, converted by molar mass. Activity calls are given as the source filed them. The calls are words filed in the database; no cut-off is given here.

Columns and labels:
[1] = system: DU-145; test: Cell growth inhibition of prostate DU-145 cells, expressed as 50% reduction in the net protein increase; assay type: functional; conditions: Homo sapiens
Outline: (§1)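 Human tumour lines kept in 5% FBS/RPMI-1640, plated and incubated 24 h before compound dilutions were added. Exposure 48 h, then TCA fixation, washing and sulforhodamine B staining, with optical density read on a plate reader. GI50 is the concentration giving a 50% reduction in net protein increase, calculated from the OD data.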

[2] = molecular target: T1, Tubulin (Bos taurus) (UniProt Q6B856+Q862L2+Q862F3); test: Inhibition of radiolabeled [3H]colchicine binding to tubulin at a concentration of 2 uM of the compound; assay type: protein assay
Outline: (§2)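 [3H]colchicine 5.0 µM incubated with tubulin 1.0 µM plus inhibitor at the stated level, 10 min at 37 °C, then colchicine binding measured. Reported as percent inhibition.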

[3] = molecular target: T2, Tubulin (Bos taurus, UniProt Q6B856+Q862L2+Q862F3); test: (§3) Inhibition of tubulin polymerization reported as IC50; assay type: functional
Outline: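 Tubulin at 10 µM with a range of drug concentrations. Extent of assembly read after 20 min at 30 °C. IC50 taken from the concentration needed to halve assembly.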

[4] = system: BXPC-3; test: Cell growth inhibition against pancreatic BXPC-3 cells, 50% reduction in the net protein increase; assay type: functional; conditions: Homo sapiens; outline: as §1
[5] = system: NCI-H460; test: Cell growth inhibition of lung-NSC NCI-H460 cells, expressed as 50% reduction in the net protein increase; assay type: functional; conditions: Homo sapiens; outline: as §1
[6] = system: P388; test: Evaluated for cell growth inhibition of the mouse leukemia P388 cells in 10% horse serum/Fisher media; assay type: functional; conditions: read-out: ED50 (the source's name)
Outline: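 Murine P388 leukaemia cells grown in 10% horse serum/Fisher medium, incubated 24 h, then compound dilutions added. After 48 h, cells counted on a Coulter Z1 particle counter and the ED50 for growth inhibition calculated.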

[7] = molecular target: T1, Tubulin (Bos taurus); test: Inhibition of radiolabeled [3H]colchicine binding to tubulin at a concentration of 5 uM of the compound; assay type: protein assay; outline: as §2
[8] = system: SF-268; test: Cell growth inhibition of central nervous system (CNS) SF-268 cells, expressed as 50% reduction in the net protein increase; assay type: functional; conditions: Homo sapiens; outline: as §1
[9] = system: Escherichia coli; test: The minimum inhibitory concentration (MIC) that inhibits all visible growth of the Escherichia coli (bacteria) at 64 ug/mL; NI is no inhibition; assay type: functional, organism-based
Outline: (§4)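 Broth microdilution following NCCLS reference methods (M7-A4 for aerobic bacteria, the yeast broth dilution standard for fungi). MIC is the lowest compound concentration giving optically clear wells, with no visible growth of the test organism.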

[10] = In vitro growth inhibition of NCI-H460 (human non-small cell lung carcinoma) cell line.; assay type: functional
[11] = system: Streptococcus pneumoniae; test: The minimum inhibitory concentration (MIC) that inhibits all visible growth of the Streptococcus pneumoniae (bacteria); MIC may range from (32 - 64); assay type: functional; outline: as §4
[12] = system: Enterobacter cloacae; test: The minimum inhibitory concentration (MIC) that inhibits all visible growth of the Enterobacter cloacae (bacteria) at 64 ug/mL; NI is no inhibition; assay type: functional, organism-based; outline: as §4
[13] = system: Stenotrophomonas maltophilia; test: The minimum inhibitory concentration (MIC) that inhibits all visible growth of the Stenotrophomonas maltophilia (bacteria) at 64 ug/mL; NI is no inhibition; assay type: functional, organism-based; outline: as §4
[14] = system: Enterococcus faecalis; test: the minimum inhibitory concentration (MIC) that inhibits all visible growth of the Enterococcus faecalis (bacteria) at 64 ug/mL; NI is no inhibition; assay type: functional, organism-based; outline: as §4
[15] = system: SF-268; test: In vitro growth inhibition of central nervous system SF-268 cell line.; assay type: functional; conditions: Homo sapiens
[16] = system: KM-20L2; test: In vitro growth inhibition of KM20L2 cell line.; assay type: functional; conditions: Homo sapiens
[17] = system: MCF7; test: Cell growth inhibition of breast MCF-7 cells, expressed as 50% reduction in the net protein increase; assay type: functional; conditions: Homo sapiens
[18] = system: Enterococcus faecalis; test: The minimum inhibitory concentration (MIC) that inhibits all visible growth of the Enterococcus faecalis (bacteria) at 64 ug/mL; NI is no inhibition; assay type: functional, organism-based; outline: as §4
[19] = system: Staphylococcus aureus; test: The minimum inhibitory concentration (MIC) that inhibits all visible growth of the Staphylococcus aureus (bacteria) at 64 ug/mL; NI is no inhibition; assay type: functional, organism-based; outline: as §4
[20] = system: Neisseria gonorrhoeae; test: The minimum inhibitory concentration (MIC) that inhibits all visible growth of the Neisseria gonorrhoeae (bacteria); value may range from (16 -32); assay type: functional; outline: as §4
[21] = system: BXPC-3; test: In vitro growth inhibition of BXPC-3 (human pancreatic adenocarcinoma) cell line.; assay type: functional
[22] = system: Micrococcus luteus; test: the minimum inhibitory concentration (MIC) that inhibits all visible growth of the Micrococcus luteus (bacteria) at 64 ug/mL; NI is no inhibition; assay type: functional, organism-based; outline: as §4
[23] = system: Candida albicans; test: The minimum inhibitory concentration (MIC) that inhibits all visible growth of the Candida albicans (fungus) at 64 ug/mL; NI is no inhibition; assay type: functional, organism-based; outline: as §4
[24] = system: DU-145; test: In vitro growth inhibition of DU-145 (human prostate carcinoma) cell line.; assay type: functional
[25] = system: Cryptococcus neoformans; test: Minimum inhibitory concentration (MIC) that inhibits all visible growth of the Cryptococcus neoformans (fungus); assay type: functional; outline: as §4
[26] = system: P388; test: In vitro inhibition of P388 (murine leukemia) cell proliferation.; assay type: functional; conditions: Mus musculus, read-out: ED50 (the source's name)
[27] = system: KM-20L2; test: Cell growth inhibition of colon KM20L2 cells, expressed as 50% reduction in the net protein increase; assay type: functional; conditions: Homo sapiens; outline: as §1
[28] = system: Staphylococcus aureus; test: The minimum inhibitory concentration (MIC) that inhibits all visible growth of the Staphylococcus aureus (bacteria); assay type: functional; outline: as §4
[29] = molecular target: T2, Tubulin; test: as §3; assay type: functional; remark: listed apart in the source
[30] = system: Candida albicans; test: The minimum inhibitory concentration (MIC) that inhibits all visible growth of the Candida albicans (fungus); assay type: functional; outline: as §4
[31] = system: Cryptococcus neoformans; test: Minimum inhibitory concentration (MIC) that inhibits all visible growth of the Cryptococcus neoformans (fungus).; assay type: functional; outline: as §4
[32] = system: Neisseria gonorrhoeae; test: The minimum inhibitory concentration (MIC) that inhibits all visible growth of the Neisseria gonorrhoeae (bacteria); assay type: functional; outline: as §4
[33] = system: Micrococcus luteus; test: the minimum inhibitory concentration (MIC) that inhibits all visible growth of the Micrococcus luteus (bacteria); assay type: functional; outline: as §4
[34] = system: Streptococcus pneumoniae; test: The minimum inhibitory concentration (MIC) that inhibits all visible growth of the Streptococcus pneumoniae (bacteria); assay type: functional; outline: as §4
[35] = system: Enterococcus faecalis; test: the minimum inhibitory concentration (MIC) that inhibits all visible growth of the Enterococcus faecalis (bacteria); assay type: functional; outline: as §4
[36] = system: Cryptococcus neoformans; test: Minimum inhibitory concentration (MIC) that inhibits all visible growth of the Cryptococcus neoformans (fungus) at 64 ug/mL; NI is no inhibition; assay type: functional, organism-based; outline: as §4

Compound | GI50 [1] | GI50 [4] | GI50 [5] | EC50 [6] | GI50 [8] | MIC [9] | GI50 [10] | MIC [12] | MIC [13] | MIC [14] | GI50 [15] | GI50 [16] | GI50 [17] | MIC [18] | MIC [19] | GI50 [21] | MIC [22] | MIC [23] | GI50 [24] | EC50 [26] | other results
COc1ccc(/C=C\c2cc(OC)cc(OC)c2)cc1 [8Z-3,4',5-TRIMETHOXYSTILBENE] | 0.0054 µg/mL (≈ 0.02 µM) | 0.0034 µg/mL (≈ 0.0126 µM) | 0.0028 µg/mL (≈ 0.0104 µM) | 0.0262 µg/mL (≈ 0.0969 µM) | 0.0044 µg/mL (≈ 0.0163 µM) |  |  |  |  |  |  |  |  |  |  |  |  |  |  |  | inhibition [2]: 88%; IC50 [3]: 1.8 µM; inhibition [7]: 95%
COc1ccc(C(=O)c2cc(O)cc(OC)c2)cc1 |  |  |  |  |  | inactive | 10.3 µg/mL (≈ 39.9 µM) | inactive | inactive | inactive | 13.9 µg/mL (≈ 53.8 µM) | 16.2 µg/mL (≈ 62.7 µM) | 14.2 µg/mL (≈ 55 µM) | inactive | inactive | 15 µg/mL (≈ 58.1 µM) | inactive | inactive | 12.6 µg/mL (≈ 48.8 µM) | 13.4 µg/mL (≈ 51.9 µM) | MIC [11]: 64 µg/mL (≈ 248 µM); MIC [20]: 32 µg/mL (≈ 124 µM); MIC [25]: 64 µg/mL (≈ 248 µM)
COc1ccc(/C=C\c2cc(OC)c(OC)c(OC)c2)cc1O [COMBRETASTATIN A4] | 0.0008 µg/mL (≈ 0.00253 µM) | 0.39 µg/mL (≈ 1.23 µM) | 0.0006 µg/mL (≈ 0.0019 µM) | 0.0003 µg/mL (≈ 0.000948 µM) | > 0.01 µg/mL |  |  |  |  |  |  |  |  |  |  |  |  |  |  |  | GI50 [27]: 0.34 µg/mL (≈ 1.07 µM)
COc1cc(/C=C\c2ccc(O)cc2)cc(OC)c1 |  |  |  |  |  |  | 2.8 µg/mL (≈ 10.9 µM) |  |  |  | 2.2 µg/mL (≈ 8.58 µM) | 11.9 µg/mL (≈ 46.4 µM) | 3 µg/mL (≈ 11.7 µM) |  |  | 12.6 µg/mL (≈ 49.2 µM) |  |  | 2.3 µg/mL (≈ 8.97 µM) | 2.95 µg/mL (≈ 11.5 µM) | MIC [28]: 32 µg/mL (≈ 125 µM); IC50 [29]: 29 µM; MIC [30]: 64 µg/mL (≈ 250 µM); MIC [31]: 16 µg/mL (≈ 62.4 µM); MIC [32]: 8 µg/mL (≈ 31.2 µM); MIC [33]: 8 µg/mL (≈ 31.2 µM); MIC [34]: 16 µg/mL (≈ 62.4 µM); MIC [35]: 32 µg/mL (≈ 125 µM)
COc1cc(OC)cc(C(O)c2ccc(O)cc2)c1 (stereo not given) |  |  |  |  |  | inactive | 2.3 µg/mL (≈ 8.84 µM) | inactive | inactive | inactive | 0.65 µg/mL (≈ 2.5 µM) | 5.3 µg/mL (≈ 20.4 µM) | 2 µg/mL (≈ 7.68 µM) | inactive | inactive | 1.3 µg/mL (≈ 4.99 µM) | inactive | inactive | 5.8 µg/mL (≈ 22.3 µM) | > 10 µg/mL | MIC [32]: 4 µg/mL (≈ 15.4 µM); MIC [34]: 16 µg/mL (≈ 61.5 µM); MIC [36]: inactive
